# CAL PDZ FP-1: inhibitors of human CAL PDZ peptide binding | Q9HD26 | purified CAL PDZ, TMR-peptide fluorescence polarization, 1 h | inhibition, % at 24.9 µM | 300,000 compounds, 0.92% hits;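 active = mean inhibition of at least 30% with at least half of replicates also reaching 30%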
# ERp5 inh: ERp5 (human) disulfide isomerase inhibition; Q15084; inhibition, % at 9.99 µM; 350,000 compounds, 0.05% hits; ERp5 insulin aggregation, absorbance 650 nm, 90 min;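 active = mean replicate inhibition above about 25%, with every replicate also reaching it, limit read from the data, passing the limit was not always enough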
# CAL PDZ FP-2: inhibitors of human CAL PDZ peptide binding; purified CAL PDZ, TMR-peptide fluorescence polarization, 1 h; 330,000 compounds, 0.02% hits; inhibition, % at 20 µM; Q9HD26; AID 504414;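 active = highest replicate inhibition of at least 40%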
#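 Test system: purified CerCALP PDZ construct; Compound dosing: one concentration, 20 µM compound; Also added: TMR-labelled reporter peptide T*-PRC34 bound in PDZ groove; Read-out: inhibition from polarization loss; Controls: unlabelled peptide and DMSO controls; Signal: FP readout, S and P plane fluorescence; Incubation: 1 h at RT.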
# PDI turbidity: PDI (human) enzyme inhibition | inhibition, % at 10 µM | 350,000 compounds, 0.052% hits | P07237 | PDI insulin aggregation turbidity, A650, 90 min;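 active = mean inhibition across replicates of 30% or more, whatever share of single replicates reach that level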
# Target sequence (P07237 whole entry, looked up): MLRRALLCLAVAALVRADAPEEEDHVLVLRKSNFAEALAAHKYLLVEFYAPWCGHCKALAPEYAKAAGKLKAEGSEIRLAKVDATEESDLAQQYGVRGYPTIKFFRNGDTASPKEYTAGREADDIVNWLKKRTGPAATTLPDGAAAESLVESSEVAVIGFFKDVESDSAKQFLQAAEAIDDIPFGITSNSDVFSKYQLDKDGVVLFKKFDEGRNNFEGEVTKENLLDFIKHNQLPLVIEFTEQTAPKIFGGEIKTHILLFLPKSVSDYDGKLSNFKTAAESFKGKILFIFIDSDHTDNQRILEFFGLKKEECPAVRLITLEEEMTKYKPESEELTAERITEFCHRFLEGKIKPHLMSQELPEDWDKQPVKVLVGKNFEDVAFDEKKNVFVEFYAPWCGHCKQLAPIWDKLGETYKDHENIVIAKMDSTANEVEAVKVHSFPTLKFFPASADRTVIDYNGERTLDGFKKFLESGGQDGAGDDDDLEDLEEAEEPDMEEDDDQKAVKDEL
# RAD52 inh: RAD52 (human) annealing inhibition; P43351; inhibition, % at 18.7 µM; recombinant RAD52 DNA annealing, FRET fluorescence; 360,000 compounds, 0.46% hits;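 active = every replicate showing at least 50% inhibition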
# RAD54 inh: blocks human RAD54 Holliday junction branch migration; Q92698; FAM/BHQ fluorescence; inhibition, % at 10.4 µM; 360,000 compounds, 0.14% hits;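 active = mean normalized replicate activity at least 40 and at least half of replicates scoring 40 or more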;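 also: inhibitors cause a drop in the FAM fluorescence signal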
# Hits are given with their value; - = inactive; . = no result shown; ! = a repeat was not active. Sampled rows, rich in hits. Any-hit rate of the full collection: about 1%.
SMILES,CAL PDZ FP-1,ERp5 inh,CAL PDZ FP-2,PDI turbidity,RAD52 inh,RAD54 inh
Nc1ccc(N2CCN(c3ccc(F)cc3)CC2)cc1,-,-,-,-,-,.
C[C@H](CO)N1C[C@H](C)[C@@H](CN(C)S(=O)(=O)c2ccccc2)Oc2ccc(NC(=O)Nc3cccc4ccccc34)cc2C1=O,.,-,.,.,-,-
CCOC(=O)c1oc2cccc(O)c2c1CN(Cc1ccccc1)C(C)=O,-,.,-,52,.,-
O=C(CCCc1nc(-c2ccc(Cl)cc2)no1)NC1CCCC1,74,-,-,-,-,-
CC(C1CC1)N(Cc1ccccc1)C(=S)Nc1ccccc1Cl (centres undefined),88,-,-,-,-,.
CCN(CC)c1ccc(N2C(=O)CSC2=S)cc1,45,-,-,-,-,-
CCc1ccc2nc(N(CCCN(C)C)C(=O)c3ccc(S(=O)(=O)N4CCCC4)cc3)sc2c1,-,-,-,-,-,-
O=C(C[C@@H]1CC[C@@H]2[C@H](COC[C@H](O)CN2S(=O)(=O)c2ccc(F)cc2)O1)NCC1CCCCC1,.,-,.,.,-,-
COCc1cn(CC[C@H]2CC[C@@H](NC(=O)c3ccc(F)cc3)[C@@H](CO)O2)nn1,.,-,.,.,-,-
N#Cc1ccccc1Cn1c(=O)n(CCCC(=O)NCc2ccc3c(c2)OCO3)c(=O)c2ccccc21,-,.,-,-,.,.
CCOc1cc(C(C(=O)NCC2CCCO2)N(C(=O)Cn2nnc3ccccc32)c2ccccc2C)ccc1O (centres undefined),50.3,-,-,-,-,-
CC1CCCCN1C(=O)c1cccc(NC(=O)c2ccccc2)c1 (centres undefined),75.7,-,-,-,-,.
O=C(C[C@H]1CC[C@H](NC(=O)Nc2ccccc2F)[C@H](CO)O1)NCc1ccccc1,.,-,.,.,-,-
Cn1c(CN2CCCC2)nc2cc(NC(=O)COc3ccc(Cl)cc3)ccc21,-,-,-,-,-,-
NCC1CC2c3ccccc3C1c1ccccc12 (centres undefined),92,-,.,-,-,-
COc1cccc(S(=O)(=O)N2C[C@@H]3N[C@H](C2)C3c2ccc(-c3ccccc3C)cc2)c1 (some centres undefined),.,-,.,.,-,.
CCCCCCCCCCCCCCCC[n+]1ccc(C(N)=O)cc1,-,.,-,-,.,-
O=C(O)c1cccc(NC(=O)c2cccc(S(=O)(=O)Nc3cccc([N+](=O)[O-])c3)c2)c1,96,-,-,-,-,-
C[C@H]1CN([C@@H](C)CO)C(=O)Cc2cc(NC(=O)Cn3cnnn3)ccc2O[C@H]1CN(C)S(=O)(=O)c1ccc(F)cc1,.,-,.,.,-,-
COC(=O)C[C@H]1C[C@H]2c3cc(NC(=O)Cc4ccncc4)ccc3O[C@H]2[C@H](CO)O1,.,61.1,.,.,-,-
CO[C@H]1CN(C)C(=O)c2ccc(NC(C)=O)cc2OC[C@H](C)N(C(=O)CN2CCOCC2)C[C@H]1C,.,-,.,.,-,-
Cc1ccc(-c2ccc(C3[C@@H]4CN(S(=O)(=O)c5ccc(C)cc5)C[C@H]3N4)cc2)cc1 (some centres undefined),.,-,.,.,74,.
O=C(Nc1ccc2c(c1)OCO2)N1C[C@@H]2N[C@H](C1)C2c1ccc(-c2ccccc2)cc1 (some centres undefined),.,-,.,.,68,.
Cc1noc(C)c1S(=O)(=O)Nc1ccc2c(c1)C(=O)N([C@H](C)CO)C[C@@H](C)[C@H](CN(C)S(=O)(=O)c1cccs1)OCCCC[C@@H](C)O2,.,.,.,.,.,-
COc1ccc2c3c([nH]c2c1)[C@@H](CO)N(C(=O)c1cccc(F)c1)CC31CCN(S(=O)(=O)c2cccs2)CC1,.,.,.,.,-,.
SMILES,CAL PDZ FP-1,ERp5 inh,CAL PDZ FP-2,PDI turbidity,RAD52 inh,RAD54 inh
CC(C)CNC(=O)C(=O)NC1CCCC1,-,.,-,-,.,-
O=C(Nc1cccc(C(=O)N2CCCC2)c1)C1CCCC1,-,-,-,-,-,-
COC(=O)/C=C/COc1ccccc1[N+](=O)[O-],35,-,-,-,-,.
Cc1ccc(CNS(=O)(=O)c2ccc3c(c2)CCN3C(=O)CCCC(=O)O)cc1,34.3,-,-,-,-,.
Cc1cccc(S(=O)(=O)N2C[C@@H]3N[C@H](C2)C3c2ccc(-c3cccc(C#N)c3)cc2)c1 (some centres undefined),.,-,.,.,54!,.
CC(C)CNC(=S)NC1CCCC1,140,.,.,-,.,-
COc1ccccc1S(=O)(=O)N(C)C[C@@H]1OCc2cn(nn2)CCCC(=O)N([C@@H](C)CO)C[C@@H]1C,.,-,.,.,-,-
Cc1ccc(S(=O)(=O)N(C)C[C@H]2Oc3c(NC(=O)C4CC4)cccc3C(=O)N([C@H](C)CO)C[C@@H]2C)cc1,.,-,.,.,-,-
Cc1ccc(C(=O)NN2C(=O)c3ccc(S(=O)(=O)c4ccc(C(=O)O)cc4)cc3C2=O)cc1,47,-,-,-,-,-
CN(CC(=O)Nc1ccc(F)c(F)c1F)C(=O)C1=NN(c2ccccc2)C(=O)CC1,31,-,-,-,-,.
O=C(CN1CCOCC1)NCC[C@@H]1CC[C@@H](NS(=O)(=O)c2ccc(Cl)cc2)[C@@H](CO)O1,.,-,.,.,-,-
CCN1C(=O)C2C(c3ccc(O)c(OC)c3)NC(C)(C(=O)OC)C2C1=O (centres undefined),-,.,-,-,.,.
N#C/C(=C\c1ccccc1OCc1ccc(C(=O)O)cc1)C(=O)Nc1ccc(O)cc1,-,-,-,51,-,.
CC(=O)N1CCCCN2[C@H](CO)[C@@H](c3ccc(C#Cc4ccccc4F)cc3)[C@H]2C1,.,-,.,.,-,-
CC(C)CNC(=O)COC(=O)c1n[nH]c2ccccc12,61,-,-,-,-,.
Cc1cnn(CCC(=O)NNC(=S)NCC(C)C)c1,-,.,-,-,.,.
CC(C)CC#Cc1cnc2c(c1)C(=O)N([C@H](C)CO)C[C@H](C)[C@@H](CN(C)S(=O)(=O)c1cccs1)O2,.,-,.,.,-,-
O=C1CC(c2ccc3c(c2)OCCO3)Oc2ccc([N+](=O)[O-])cc21 (centres undefined),79.2,-,-,-,-,-
Cc1ccc(NC(=O)/C(C#N)=C/c2cn(CC(=O)NCc3ccco3)c3ccccc23)cc1C,-,-,.,-,-,-
CCN1CCN(Cc2ccc(NC(=O)c3ccc(C)c(NC(=O)c4cncc(-c5cccs5)c4)c3)cc2C(F)(F)F)CC1,-,.,-,-,.,-
